According to ChEMBL document CHEMBL3351386, “Multidrug resistance (MDR) reversers: High activity and efficacy in a series of asymmetrical N,N-bis(alkanol)amine aryl esters” (Eur J Med Chem, 2014):

Experiments:
Format in all cases: cell-based
[1] = Modulatory activity at P-gp in human K562/DOX cells assessed as increase in nuclear concentration of pirarubicin by spectrofluorometric assay; conditions: K562/Adr, read-out: I50
K562 [2] = assay: Intrinsic cytotoxicity against human K562 cells at 0.1 to 3 uM after 72 hrs by MTT assay; conditions: k562, 72 h
In short: (§1)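 K562 parental and P-gp-overexpressing K562/DOX cells, exponential phase (3 × 10⁵ cells/mL), seeded at 3000 cells/well. Test compounds alone at 0.1, 1.0 or 3.0 µM, without doxorubicin. Incubated 37 °C, 5% CO₂, 72 h. MTT added, further 3 h incubation, formazan crystals inspected microscopically.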

[3] = biological target: ATP-dependent translocase ABCB1 (Homo sapiens, UniProt P08183); assay: Modulatory activity at P-gp in doxorubicin-resistant human K562 cells assessed as MDR-reversing activity by measuring doxorubicin-induced cell mortality after 72 hrs by MTT assay relative to untreated control; conditions: k562, 72 h
In short: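 K562/DOX (P-gp-overexpressing, doxorubicin-resistant) cells in exponential growth were seeded at 3000 cells/well. Doxorubicin was given alone or with modulator at 0.1, 1.0 or 3.0 µM, and incubated 72 h at 37 °C in 5% CO2. Viability was read by MTT with a further 3 h incubation. Reversal fold is the doxorubicin IC50 without modulator divided by the IC50 with modulator. Values are the mean of ≥3 determinations, each with quadruplicate cultures.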

K562 [4] = assay: Intrinsic cytotoxicity against doxorubicin-resistant human K562 cells at 3 uM after 72 hrs by MTT assay; conditions: k562, 72 h; in short: as §1

ATP-dependent translocase ABCB1, sequence (P08183 whole entry): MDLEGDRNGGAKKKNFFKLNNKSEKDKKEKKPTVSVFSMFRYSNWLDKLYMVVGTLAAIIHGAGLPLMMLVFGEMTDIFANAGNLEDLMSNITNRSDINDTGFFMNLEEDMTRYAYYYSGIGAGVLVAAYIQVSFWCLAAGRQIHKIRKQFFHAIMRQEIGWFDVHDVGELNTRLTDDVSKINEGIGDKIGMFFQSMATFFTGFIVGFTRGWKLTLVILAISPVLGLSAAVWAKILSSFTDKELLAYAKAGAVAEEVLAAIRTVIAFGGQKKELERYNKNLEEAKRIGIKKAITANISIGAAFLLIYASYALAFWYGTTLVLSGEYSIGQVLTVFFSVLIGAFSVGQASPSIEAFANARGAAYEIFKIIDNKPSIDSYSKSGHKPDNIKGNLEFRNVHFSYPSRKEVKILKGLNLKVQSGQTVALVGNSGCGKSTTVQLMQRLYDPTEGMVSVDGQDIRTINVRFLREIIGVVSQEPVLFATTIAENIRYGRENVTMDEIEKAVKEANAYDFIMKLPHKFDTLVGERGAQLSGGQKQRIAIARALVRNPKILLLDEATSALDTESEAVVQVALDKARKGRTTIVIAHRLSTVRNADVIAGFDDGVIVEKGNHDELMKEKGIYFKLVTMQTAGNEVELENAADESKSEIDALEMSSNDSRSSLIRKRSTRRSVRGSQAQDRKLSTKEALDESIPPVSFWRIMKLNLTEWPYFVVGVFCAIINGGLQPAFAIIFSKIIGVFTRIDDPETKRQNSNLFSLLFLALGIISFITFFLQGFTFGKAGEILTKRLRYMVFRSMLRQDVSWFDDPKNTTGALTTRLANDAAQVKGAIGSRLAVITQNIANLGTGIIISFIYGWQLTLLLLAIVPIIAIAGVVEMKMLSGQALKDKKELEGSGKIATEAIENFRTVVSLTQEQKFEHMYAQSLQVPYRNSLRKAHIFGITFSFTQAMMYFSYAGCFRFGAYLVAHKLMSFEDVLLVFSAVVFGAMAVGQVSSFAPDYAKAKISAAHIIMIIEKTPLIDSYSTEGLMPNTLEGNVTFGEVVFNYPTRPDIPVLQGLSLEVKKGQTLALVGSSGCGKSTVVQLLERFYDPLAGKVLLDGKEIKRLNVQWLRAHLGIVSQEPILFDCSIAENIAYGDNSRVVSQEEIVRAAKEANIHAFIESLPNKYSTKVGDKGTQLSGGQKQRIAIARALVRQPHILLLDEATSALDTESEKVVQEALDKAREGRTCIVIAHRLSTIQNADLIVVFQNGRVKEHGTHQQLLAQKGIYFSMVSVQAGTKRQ

Q: Which IC50 [1] does the source give for `C=C[C@@H]1CN2CC[C@H]1C[C@H]2[C@@H](OCC(=O)OCCCCCN(C)CCCCCOC(=O)/C=C/c1cc(OC)c(OC)c(OC)c1)c1ccnc2ccc(OC)cc12` here?
A: Its IC50 is 2650 nM.

Q: With `COc1cc(/C=C/C(=O)OCCCCCN(C)CCCOC(=O)c2c3ccccc3cc3ccccc23)cc(OC)c1OC` as the molecule, how does the Activity (K562 [2]) read?
A: Its Activity is “Non-toxic”.

Q: What about the IC50 [1] of the same molecule?
A: The IC50 was 40 nM.

Q: And the mortality [3]?
A: The mortality was 100%.

Q: And the Activity (K562 [4])?
A: Its Activity is “<= 20%”.

Q: Which IC50 [1] does the source give for `COc1cc(C#CC(=O)OCCCN(C)CCCCCOC(=O)c2c3ccccc3cc3ccccc23)cc(OC)c1OC` here?
A: The IC50 was 110 nM.

Q: With `COc1cc(C#CC(=O)OCCCCCN(C)CCCOC(=O)c2c3ccccc3cc3ccccc23)cc(OC)c1OC` as the molecule, how does the IC50 [1] read?
A: Its IC50 is 100 nM.

Q: Which IC50 [1] does the source give for `C=C[C@@H]1CN2CC[C@H]1C[C@H]2[C@H](OCC(=O)OCCCN(C)CCCOC(=O)/C=C/c1cc(OC)c(OC)c(OC)c1)c1ccnc2ccc(OC)cc12` here?
A: The IC50 was 5060 nM.

Q: With `COc1cc(C#CC(=O)OCCCCN(C)CCCCOC(=O)c2c3ccccc3cc3ccccc23)cc(OC)c1OC` as the molecule, how does the IC50 [1] read?
A: Its IC50 is 100 nM.

Q: Which IC50 [1] does the source give for `COc1cc(/C=C/C(=O)OCCCN(C)CCCCCOC(=O)c2cc(OC)c(OC)c(OC)c2)cc(OC)c1OC` here?
A: The IC50 was 270 nM.

Q: With `COc1cc(/C=C/C(=O)OCCCN(C)CCCCCOC(=O)C2c3ccccc3-c3ccccc32)cc(OC)c1OC` as the molecule, how does the IC50 [1] read?
A: The IC50 was 350 nM.

Q: With `COc1cc(C#CC(=O)OCCCN(C)CCCOC(=O)c2cc(OC)c(OC)c(OC)c2)cc(OC)c1OC` as the molecule, how does the IC50 [1] read?
A: Its IC50 is 1000 nM.

Q: For `COc1ccc2nccc(C(=O)OCCCN(C)CCCOC(=O)/C=C/c3cc(OC)c(OC)c(OC)c3)c2c1`, which IC50 [1] is on record?
A: Its IC50 is 880 nM.

Q: For `COc1cc(C#CC(=O)OCCCCCN(C)CCCOC(=O)c2cc(OC)c(OC)c(OC)c2)cc(OC)c1OC`, which IC50 [1] is on record?
A: Its IC50 is 310 nM.

Q: For `COc1cc(C#CC(=O)OCCCN(C)CCCOC(=O)c2c3ccccc3cc3ccccc23)cc(OC)c1OC`, which IC50 [1] is on record?
A: Its IC50 is 700 nM.

Q: For `COc1cc(/C=C/C(=O)OCCCCCN(C)CCCOC(=O)c2cc(OC)c(OC)c(OC)c2)cc(OC)c1OC`, which IC50 [1] is on record?
A: The IC50 was 120 nM.

Q: Which IC50 [1] does the source give for `COc1ccc2nccc(C(=O)OCCCCCN(C)CCCCCOC(=O)/C=C/c3cc(OC)c(OC)c(OC)c3)c2c1` here?
A: The IC50 was 750 nM.

Q: Which IC50 [1] does the source give for `COc1cc(C#CC(=O)OCCCCCN(C)CCCCCOC(=O)c2c3ccccc3cc3ccccc23)cc(OC)c1OC` here?
A: Its IC50 is 340 nM.

Q: Which IC50 [1] does the source give for `COc1cc(/C=C/C(=O)OCCCCN(C)CCCCOC(=O)c2cc(OC)c(OC)c(OC)c2)cc(OC)c1OC` here?
A: The IC50 was 1530 nM.

Q: With `COc1cc(/C=C/C(=O)OCCCCN(C)CCCCOC(=O)C2c3ccccc3-c3ccccc32)cc(OC)c1OC` as the molecule, how does the IC50 [1] read?
A: Its IC50 is 110 nM.

Q: For `COc1cc(/C=C/C(=O)OCCCCN(C)CCCCOC(=O)c2c3ccccc3cc3ccccc23)cc(OC)c1OC`, which Activity (K562 [2]) is on record?
A: Its Activity is “Non-toxic”.

Q: What about the IC50 [1] of the same molecule?
A: Its IC50 is 70 nM.

Q: And the mortality [3]?
A: The mortality was 100%.

Q: What about the Activity (K562 [4]) of the same molecule?
A: The Activity was “<= 20%”.

Q: For `C=C[C@@H]1CN2CC[C@H]1C[C@H]2[C@@H](OCC(=O)OCCCN(C)CCCOC(=O)/C=C/c1cc(OC)c(OC)c(OC)c1)c1ccnc2ccc(OC)cc12`, which IC50 [1] is on record?
A: Its IC50 is 4790 nM.

Q: With `COc1cc(/C=C/C(=O)OCCCCCN(C)CCCOC(=O)C2c3ccccc3-c3ccccc32)cc(OC)c1OC` as the molecule, how does the IC50 [1] read?
A: Its IC50 is 190 nM.

Q: For `C=C[C@@H]1CN2CC[C@H]1C[C@H]2[C@H](OCC(=O)OCCCCCN(C)CCCCCOC(=O)/C=C/c1cc(OC)c(OC)c(OC)c1)c1ccnc2ccc(OC)cc12`, which IC50 [1] is on record?
A: Its IC50 is 3430 nM.

Q: What does the source list for `COc1cc(/C=C/C(=O)OCCCN(C)CCCCCOC(=O)c2c3ccccc3cc3ccccc23)cc(OC)c1OC`?
A: Activity (K562 [2]): Non-toxic; IC50 [1]: 40 nM; Activity (K562 [4]): <= 20%

Q: With `COc1cc(/C=C/C(=O)OCCCN(C)CCCOC(=O)C2c3ccccc3-c3ccccc32)cc(OC)c1OC` as the molecule, how does the IC50 [1] read?
A: The IC50 was 500 nM.

Q: With `COc1cc(C#CC(=O)OCCCN(C)CCCCCOC(=O)c2cc(OC)c(OC)c(OC)c2)cc(OC)c1OC` as the molecule, how does the IC50 [1] read?
A: The IC50 was 260 nM.

Q: Which IC50 [1] does the source give for `COc1cc(C#CC(=O)OCCCCCN(C)CCCCCOC(=O)c2cc(OC)c(OC)c(OC)c2)cc(OC)c1OC` here?
A: Its IC50 is 290 nM.

Q: Which IC50 [1] does the source give for `COc1cc(C#CC(=O)OCCCCN(C)CCCCOC(=O)c2cc(OC)c(OC)c(OC)c2)cc(OC)c1OC` here?
A: The IC50 was 1030 nM.
